CHO parental Ca = counter-screen for OX1R antagonists: effect in parental CHO cells; parental CHO-K1, ATP-induced calcium, Fluo-8 fluorescence; inhibition, % at 5.6 µM; hit rate 0.63% among 330,000;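 active means inhibition above that plate's mean sample inhibition plus 3 SD, cut at about 26% in these data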;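 further: 0% = ATP-challenged DMSO wells and 100% = DMSO wells without ATP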
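Assay system: untransfected parental CHO cell line. Also added: ATP agonist challenge. Dosing: one dose, 5.6 µM nominal. Measured by: Fluo-8 fluorescence. Read-out: % inhibition. Benchmarks: ATP wells versus no-ATP DMSO wells. Repeats: no replicates.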
TAAR1 antag = human TAAR1 antagonism; Q96RJ0; CHO RD-HGA16 TAAR1, Fluo-8 calcium fluorescence, antagonist; inhibition, % at 3 µM; hit rate 1.5% among 360,000; AID 624466;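 active means inhibition above a per-plate cutoff, the mean inhibition of test compounds on that plate plus 3 SD, cut at about 49% in these data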;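 further: 0% = DMSO plus EC80 beta-PEA response and 100% = DMSO alone without agonist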
Target sequence (Q96RJ0 whole entry, looked up): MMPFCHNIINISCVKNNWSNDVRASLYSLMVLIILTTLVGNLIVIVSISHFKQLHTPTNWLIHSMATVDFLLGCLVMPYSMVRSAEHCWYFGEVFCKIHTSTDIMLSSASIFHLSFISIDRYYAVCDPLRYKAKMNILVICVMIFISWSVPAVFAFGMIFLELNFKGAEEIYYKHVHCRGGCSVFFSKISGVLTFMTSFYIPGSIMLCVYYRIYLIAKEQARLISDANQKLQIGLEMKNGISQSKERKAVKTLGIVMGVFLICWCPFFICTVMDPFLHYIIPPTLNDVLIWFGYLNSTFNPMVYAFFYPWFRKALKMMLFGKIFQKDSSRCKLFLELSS
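Assay system: RD-HGA16 CHO cells with stable hTAAR1 and Gα16 / Reagent: EC80 β-phenethylamine stimulus / Doses: 3 µM, single point / Timing: dye loading 75 min at 37 °C, then 30 min room temperature / Measured by: Fluo-8 intracellular calcium dye fluorescence, real-time kinetic reads / Controls: vehicle wells and EC80 agonist wells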
OX1R antag-1 = antagonists of human orexin 1 receptor; O43613; CHO/OX1R cells, Fluo-8 calcium fluorescence, orexin A; inhibition, % at 5 µM; hit rate 0.43% among 330,000;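 active means inhibition above its plate's threshold, mean inhibition of all tested compounds on the plate plus 3 SD, cut at about 37% in these data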;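 further: 0% = orexin A challenge wells and 100% = SB-334867-A antagonist wells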
OX1R antag-2 = antagonists of human orexin 1 receptor (OX1R). hit rate 1.8% among 330,000. OX1R-expressing cells, FRET antagonist read-out. inhibition, % at 6.6 µM. O43613; in the data active means inhibition mostly above about 38%, no sharp cut-off; inactive means mostly below about 40%;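 further: 0% = agonist challenge alone and 100% = reference antagonist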
TAAR1 ag = agonists of human TAAR1; Q96RJ0; CHO RD-HGA16 TAAR1, Fluo-8 calcium fluorescence; vehicle wells 0%, saturating PEA agonist 100%; activation, % at 3 µM; hit rate 0.99% among 360,000; AID 624467;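 active means activation above the mean activation of all test compounds in the run plus 3 SD, cut at about 38% in these data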
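Benchmarks: low control DMSO, high control PEA (EC100); System: CHO RD-HGA16 cells carrying human TAAR1 plus Gα16; Detection: Fluo-8 fluorescence, 5 s baseline then 140 s kinetic read; Schedule: 17-24 h plating, Fluo-8 75 min 37 °C, 30 min RT; Read-out basis: % activation from peak over basal fluorescence ratio, DMSO-to-PEA scaled.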
OX1R HTRF confirm = confirmation of human orexin 1 receptor antagonists, HTRF format. inhibition, % at 6.6 µM. hit rate 49% among 1,800. shares compounds with OX1R antag-2. OX1R-expressing cells, HTRF antagonist assay; in the data active means inhibition above about 55%;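 further: CHO cells expressing OX1R stimulated with orexin A at about EC80; 0% = agonist challenge alone and 100% = reference antagonist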
CHO-K1 HTRF cnt = signal in parental CHO-K1 cells, OX1R antagonist counter-screen; shares compounds with OX1R antag-2; HTRF counterscreen; inhibition, % at 6.6 µM; hit rate 48% among 1,800; AID 493232; in the data active means inhibition above about 17%;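 further: 0% = agonist challenge with vehicle and 100% = vehicle alone without agonist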
* = called active by the depositor; / = not tested or not shown. An excerpt weighted towards active compounds, which were near 4% of everything screened.

SMILES	CHO parental Ca	TAAR1 antag	OX1R antag-1	OX1R antag-2	TAAR1 ag	OX1R HTRF confirm	CHO-K1 HTRF cnt
CC(CC1C(C#N)=C(N)SC(N)=C1C#N)c1ccccc1 (stereo not drawn)	9	19	8	88*	22	24	2
CN(Cc1ccccc1)C(=O)c1ccc(NC(=O)C2CCCN(C(=O)OC(C)(C)C)C2)cc1 (stereo not drawn)	-9	36	-14	7	17	/	/
CCOc1cccc2cc(C(=O)N3CC(C)OC(C)C3)c(=O)oc12 (stereo not drawn)	15	-11	-16	7	-1	/	/
COCc1[nH]nc2c1C(c1cccc(C(F)(F)F)c1)N(c1ccccc1)C2=O (stereo not drawn)	/	-27	/	/	-1	/	/
Cc1ccc(C)c(NC(=O)c2cc([N+](=O)[O-])cc([N+](=O)[O-])c2)c1	-8	13	-17	80*	0	38	41*
Cc1ccc(S(=O)(=O)CCC(=O)OCC(=O)c2c(N)n(CC(C)C)c(=O)n(C)c2=O)cc1	-6	27	-11	15	18	/	/
CCN(C(=O)COC(=O)c1ccco1)c1c(N)n(Cc2ccccc2)c(=O)[nH]c1=O	0	10	-9	9	0	/	/
Cc1ccc(N2CN=c3s/c(=C\c4cccnc4)c(=O)n3C2)cc1	2	1	-23	99*	10	36	49*
COc1ccc(C(=O)CN2CCN(CCN3C(=O)c4cccc5cccc(c45)C3=O)CC2)cc1	-23	-9	-32	91*	7	36	21*
CNc1cc(N2CCCC2)ccc1[N+](=O)[O-]	-2	-6	-1	25	2	/	/
COc1ccc(CC(N)c2csc(NC(=O)c3ccccc3)n2)cc1 (stereo not drawn)	/	13	/	/	15	/	/
CCn1c(C)nc2cc(-c3nc4n(n3)Cc3ccccc3-4)ccc21	8	/	-12	88*	/	81*	9
CCOC(=O)N1CCC(NC(=S)Nc2ccc3nc(N4CCN(C)CC4)cc(C)c3c2)CC1	-7	-23	-23	105*	1	20	-1
CN(CCO)c1cc(N2CCC3(CC2)OCCO3)c2nonc2c1[N+](=O)[O-]	7	-4	-4	129*	8	60*	56*
CC1CCCC(NC(=O)COC(=O)/C=C/c2ccc(F)cc2)C1C (stereo not drawn)	-2	2	-23	-1	-3	/	/
O=C(O)c1cccc(NC2=C(n3nnc4ccccc43)C(=O)c3ccccc3C2=O)c1	-7	-10	6	148*	2	94*	95*
CC(=O)NN1C(=O)c2ccc3c4c(ccc(c24)C1=O)C(=O)N(NC(C)=O)C3=O	-3	-21	-15	83*	0	69*	174*
O=C(NCc1ccccc1)C(=O)Nc1nc(C23CC4CC(CC(C4)C2)C3)cs1	-13	-7	-11	17	5	/	/
CC(=O)N(/N=C1\Sc2ccccc2C1=O)c1ccccc1C	-38	6	-13	105*	20	38	12
COc1ccc(C2CCN(Cc3cccnc3)CC2O)cc1 (stereo not drawn)	-5	-18	-16	96*	7	16	3
CCNc1ccc(C(=O)OCC(=O)N2CCCC2)cc1[N+](=O)[O-]	-4	-7	-18	140*	-1	34	56*
CCC1(C)N=c2c(c(=O)n(C)c(=O)n2C)=NO1 (stereo not drawn)	-5	5	4	123*	9	21	26*
NS(=O)(=O)c1ccc(NN=C2CCN(Cc3ccccc3)CC2)c([N+](=O)[O-])c1	-3	-24	8	83*	4	19	7
COc1ccc2[nH]c(=O)cc(C(=O)O)c2c1	-13	-4	-15	-4	8	/	/
CCN(CC)c1ccc2cc(C(C)=O)c(=O)oc2c1	8	4	8	96*	16	34	8
O=C(N[C@H](Cc1ccccc1)C(=O)NC1CCCCC1)[C@H]1O[C@@H](n2ccc(=O)[nH]c2=O)[C@H](O)[C@@H]1O	/	-4	/	/	2	/	/
CCOc1ccc(S(=O)(=O)N2CCN(C(=O)CCC(=O)N3CCOCC3)CC2)cc1	-19	6	-5	15	-2	/	/
COc1ccc(CN2C(=O)[C@@H]3Cc4c([nH]c5ccccc45)C(C)(C)N3C2=O)cc1	-3	30	-13	6	5	/	/
NCCCC[C@@H]1NC(=O)c2cc([N+](=O)[O-])cc(I)c2SC[C@@H](C(=O)NCC(N)=O)NC(=O)CNC1=O	-1	/	-15	87*	/	31	56*
COCCNC(=O)C(c1ccc(F)cc1)N(Cc1ccccc1)C(=O)CCC(=O)Nc1nccs1 (stereo not drawn)	-13	13	16	78*	1	80*	1

Screening data from PubChem BioAssay.
